Reference: ChEMBL document CHEMBL2331236, “Synthesis and biological evaluation of 1-(2-hydroxy-3-phenyloxypropyl)piperazine derivatives as T-type calcium channel blockers” (Bioorg Med Chem Lett, 2013)

How the values were obtained:
[1] = biological target: T1, Voltage-dependent T-type calcium channel subunit alpha-1G (Homo sapiens, UniProt O43497); assay: Inhibition of alpha-1G calcium channel in human HEK293 cells at 10 uM by FDSS6000 fluorescence-based assay
[2] = biological target: Voltage-gated inwardly rectifying potassium channel KCNH2 (Homo sapiens, UniProt Q12809); assay: Inhibition of human ERG
Sequence of Voltage-gated inwardly rectifying potassium channel KCNH2 (Q12809 whole entry): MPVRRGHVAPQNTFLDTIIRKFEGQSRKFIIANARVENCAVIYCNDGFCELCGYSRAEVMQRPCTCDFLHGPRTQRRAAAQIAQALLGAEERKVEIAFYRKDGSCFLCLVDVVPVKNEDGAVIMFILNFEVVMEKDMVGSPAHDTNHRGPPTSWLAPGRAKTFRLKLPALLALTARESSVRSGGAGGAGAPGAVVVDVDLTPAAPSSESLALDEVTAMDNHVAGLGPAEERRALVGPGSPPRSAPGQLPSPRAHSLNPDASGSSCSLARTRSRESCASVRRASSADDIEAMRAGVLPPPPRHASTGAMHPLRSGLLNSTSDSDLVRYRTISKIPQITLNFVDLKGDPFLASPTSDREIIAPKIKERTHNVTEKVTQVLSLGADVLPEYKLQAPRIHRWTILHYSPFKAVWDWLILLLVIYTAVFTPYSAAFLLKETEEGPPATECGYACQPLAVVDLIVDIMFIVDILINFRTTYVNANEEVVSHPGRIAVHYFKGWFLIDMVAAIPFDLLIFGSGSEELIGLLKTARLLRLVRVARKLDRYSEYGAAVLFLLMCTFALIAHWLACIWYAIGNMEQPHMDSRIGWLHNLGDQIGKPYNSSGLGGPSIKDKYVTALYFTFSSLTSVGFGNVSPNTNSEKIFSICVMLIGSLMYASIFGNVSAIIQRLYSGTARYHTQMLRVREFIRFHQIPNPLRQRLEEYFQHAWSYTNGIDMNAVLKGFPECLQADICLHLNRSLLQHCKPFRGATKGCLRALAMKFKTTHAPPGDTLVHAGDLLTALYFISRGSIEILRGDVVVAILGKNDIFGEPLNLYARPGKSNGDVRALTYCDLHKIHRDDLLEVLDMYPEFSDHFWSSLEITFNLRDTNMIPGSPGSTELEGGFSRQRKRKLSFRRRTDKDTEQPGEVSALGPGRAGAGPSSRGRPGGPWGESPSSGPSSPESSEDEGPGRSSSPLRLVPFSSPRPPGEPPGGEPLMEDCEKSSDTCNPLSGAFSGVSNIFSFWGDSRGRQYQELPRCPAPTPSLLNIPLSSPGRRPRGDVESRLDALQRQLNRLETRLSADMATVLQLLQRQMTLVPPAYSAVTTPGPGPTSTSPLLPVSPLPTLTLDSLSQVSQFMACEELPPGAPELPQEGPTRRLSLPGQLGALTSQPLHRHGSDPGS

[3] = biological target: T1, Voltage-dependent T-type calcium channel subunit alpha-1G; assay: Inhibition of alpha-1G calcium channel in human HEK293 cells by whole-cell patch-clamp method; format: cell-based
In short: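 Whole-cell recordings used α1G T-type channels. Pipette solution (mM): 130 KCl, 11 EGTA, 5 Mg-ATP, 10 HEPES, pH 7.4. Bath (mM): 140 NaCl, 2 CaCl2, 10 HEPES, 10 glucose, pH 7.4. Currents were evoked every 15 s by a 50 ms step from −100 to −30 mV. IC50 for peak-current inhibition came from dose-response curve fitting of raw data.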

HEK293 = assay: Selectivity ratio of IC50 for human ERG to IC50 for alpha-1G calcium channel in human HEK293 cells; format: cell-based
[4] = AUC (0 to infinity) in ICR mouse plasma at 10 mg/kg, po; format: ADME, organism-based; set-up: time infinity, dose 10 mg/kg, route oral
In short: (§1)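 ICR mice were dosed orally at 10 mg/kg, with n = 3 per time point. Plasma and brain concentrations were followed over time. Cmax, Tmax, AUClast, AUC0-∞ and terminal half-life were taken from the concentration–time profiles, and values are means.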

[5] = Tmax in ICR mouse brain at 10 mg/kg, po; format: ADME, organism-based; set-up: dose 10 mg/kg, route oral
In short: as §1

[6] = Terminal half life in ICR mouse brain at 10 mg/kg, po; format: ADME, organism-based; set-up: dose 10 mg/kg, route oral; conditions: read-out: beta t1/2
In short: as §1

[7] = Cmax in ICR mouse plasma at 10 mg/kg, po; format: ADME, organism-based; set-up: dose 10 mg/kg, route oral
In short: as §1

[8] = Tmax in ICR mouse plasma at 10 mg/kg, po; format: ADME, organism-based; set-up: dose 10 mg/kg, route oral
In short: as §1

[9] = Oral bioavailability in ICR mouse at 10 mg/kg; format: ADME, organism-based; conditions: in vivo
[10] = Ratio of AUC in brain to AUC in plasma of ICR mouse at 10 mg/kg, po; format: ADME, organism-based; set-up: dose 10 mg/kg, route oral
In short: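 ICR mice dosed orally at 10 mg/kg; plasma and brain sampled over time (n = 3 per time point). AUC (taken as dose/clearance) computed for each matrix from mean concentration–time profiles; brain-to-plasma ratio reported as AUCbrain/AUCplasma […], from mean values.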

[11] = AUClast in ICR mouse plasma at 10 mg/kg, po; format: ADME, organism-based; set-up: time 0 - last, dose 10 mg/kg, route oral
In short: as §1

Brain [12] = assay: AUC (0 to infinity) in ICR mouse brain at 10 mg/kg, po; format: ADME, organism-based; set-up: dose 10 mg/kg, route oral, time infinity; conditions: in vivo
In short: as §1

[13] = Cmax in ICR mouse brain at 10 mg/kg, po; format: ADME, organism-based; set-up: dose 10 mg/kg, route oral
In short: as §1

[14] = Terminal half life in ICR mouse plasma at 10 mg/kg, po; format: ADME, organism-based; set-up: dose 10 mg/kg, route oral; conditions: read-out: beta t1/2
In short: as §1

[15] = (§2) AUClast in ICR mouse brain at 10 mg/kg, po; format: ADME, organism-based; set-up: time 0 - last, dose 10 mg/kg, route oral; conditions: ICR, brain
In short: as §1

Brain [16] = assay: as §2; format: ADME, organism-based; set-up: time 0 - last, dose 10 mg/kg, route oral; conditions: in vivo
In short: as §1

T1 sequence (O43497 whole entry): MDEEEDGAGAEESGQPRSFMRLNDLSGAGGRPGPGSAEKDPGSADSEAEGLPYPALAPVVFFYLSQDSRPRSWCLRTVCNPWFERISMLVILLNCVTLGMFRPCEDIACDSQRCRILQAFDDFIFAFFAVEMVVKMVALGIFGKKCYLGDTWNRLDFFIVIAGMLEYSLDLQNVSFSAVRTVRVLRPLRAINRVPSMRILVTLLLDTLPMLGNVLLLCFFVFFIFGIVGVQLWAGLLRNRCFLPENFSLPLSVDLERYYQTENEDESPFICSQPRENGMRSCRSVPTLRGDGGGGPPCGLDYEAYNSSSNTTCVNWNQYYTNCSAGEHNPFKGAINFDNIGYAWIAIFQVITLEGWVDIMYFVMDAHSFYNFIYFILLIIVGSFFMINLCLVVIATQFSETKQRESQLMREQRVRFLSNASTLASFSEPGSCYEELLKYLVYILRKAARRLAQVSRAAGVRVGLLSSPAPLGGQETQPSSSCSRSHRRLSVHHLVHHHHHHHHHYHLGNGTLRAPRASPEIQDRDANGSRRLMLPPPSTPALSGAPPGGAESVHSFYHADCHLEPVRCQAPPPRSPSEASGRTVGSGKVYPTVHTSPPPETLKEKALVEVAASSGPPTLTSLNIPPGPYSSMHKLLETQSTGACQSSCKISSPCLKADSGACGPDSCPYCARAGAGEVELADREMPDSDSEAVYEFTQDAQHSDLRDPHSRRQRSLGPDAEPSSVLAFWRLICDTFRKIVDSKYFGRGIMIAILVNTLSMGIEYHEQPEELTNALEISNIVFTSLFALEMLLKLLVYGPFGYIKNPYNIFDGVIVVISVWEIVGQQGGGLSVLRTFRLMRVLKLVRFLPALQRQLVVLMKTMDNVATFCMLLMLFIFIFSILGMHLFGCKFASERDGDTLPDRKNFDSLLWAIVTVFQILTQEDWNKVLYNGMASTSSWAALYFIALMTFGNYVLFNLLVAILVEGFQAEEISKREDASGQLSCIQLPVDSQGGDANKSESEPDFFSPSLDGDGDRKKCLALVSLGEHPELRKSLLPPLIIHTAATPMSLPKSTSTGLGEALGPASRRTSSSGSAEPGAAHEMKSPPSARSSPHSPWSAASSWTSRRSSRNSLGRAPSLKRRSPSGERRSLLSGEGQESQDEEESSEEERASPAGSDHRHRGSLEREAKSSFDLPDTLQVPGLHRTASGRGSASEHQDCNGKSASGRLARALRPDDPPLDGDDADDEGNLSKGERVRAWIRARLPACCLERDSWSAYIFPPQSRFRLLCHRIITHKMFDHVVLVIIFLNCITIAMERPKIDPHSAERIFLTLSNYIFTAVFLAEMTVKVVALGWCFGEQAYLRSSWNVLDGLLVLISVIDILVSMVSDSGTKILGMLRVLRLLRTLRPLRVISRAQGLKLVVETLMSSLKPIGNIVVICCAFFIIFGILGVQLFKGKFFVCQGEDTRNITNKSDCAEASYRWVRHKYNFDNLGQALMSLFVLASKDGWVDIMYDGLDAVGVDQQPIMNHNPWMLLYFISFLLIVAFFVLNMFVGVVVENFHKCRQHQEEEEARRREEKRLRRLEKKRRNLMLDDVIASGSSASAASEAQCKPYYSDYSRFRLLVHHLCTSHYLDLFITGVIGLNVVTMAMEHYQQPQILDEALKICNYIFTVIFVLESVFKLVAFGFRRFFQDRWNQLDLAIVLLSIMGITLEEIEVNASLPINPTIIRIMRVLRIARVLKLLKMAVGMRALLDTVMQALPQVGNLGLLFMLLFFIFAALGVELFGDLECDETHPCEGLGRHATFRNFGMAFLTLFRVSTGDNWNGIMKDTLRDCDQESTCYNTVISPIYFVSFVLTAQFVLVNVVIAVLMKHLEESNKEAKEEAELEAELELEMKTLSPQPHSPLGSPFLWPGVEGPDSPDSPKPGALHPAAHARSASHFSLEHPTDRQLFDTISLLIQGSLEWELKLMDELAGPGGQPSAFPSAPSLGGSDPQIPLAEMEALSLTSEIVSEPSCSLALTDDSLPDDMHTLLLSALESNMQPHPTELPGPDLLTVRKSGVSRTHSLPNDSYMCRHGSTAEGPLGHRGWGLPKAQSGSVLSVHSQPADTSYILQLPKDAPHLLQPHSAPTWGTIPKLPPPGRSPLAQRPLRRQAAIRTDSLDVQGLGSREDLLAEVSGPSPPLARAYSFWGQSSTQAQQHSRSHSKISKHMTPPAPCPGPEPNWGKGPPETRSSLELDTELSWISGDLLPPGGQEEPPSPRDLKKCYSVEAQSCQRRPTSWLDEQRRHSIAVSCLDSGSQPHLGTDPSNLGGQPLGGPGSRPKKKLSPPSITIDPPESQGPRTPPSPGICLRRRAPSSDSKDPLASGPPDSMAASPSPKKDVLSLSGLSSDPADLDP

With `O[C@@H](COc1ccc(C(F)(F)F)cc1)CN1CCN(Cc2ccc(Cl)cc2)CC1` the inhibition [1] was 61.5%.
For `O[C@H](COc1ccc(C(F)(F)F)cc1)CN1CCN(Cc2ccc(Cl)c(Cl)c2)CC1`, the inhibition [1] was 45.6%.
`O[C@@H](COc1ccc(Cl)cc1)CN1CCN(Cc2ccc(Cl)c(Cl)c2)CC1` showed an inhibition [1] of 48.6%.
Work on `O[C@@H](COc1ccc(Cl)cc1)CN1CCN(Cc2ccc(Cl)cc2)CC1` yielded an inhibition [1] of 42.1%.
Work on `O[C@@H](COc1ccc(Cl)cc1)CN1CCN(Cc2cccc(Cl)c2)CC1` yielded an inhibition [1] of 46%.
In the case of `COc1ccccc1N1CCN(C[C@@H](O)COc2ccc(C(F)(F)F)cc2)CC1`, the IC50 [2] is reported as 3950 nM, the inhibition [1] is reported as 56.2% and the IC50 [3] is reported as 1790 nM. It also gave a Ratio IC50 (HEK293) of 2.21.
For `O[C@@H](COc1ccc(C(F)(F)F)cc1)CN1CCN(c2ccc(F)cc2)CC1`, the inhibition [1] was 53.7%.
`O[C@H](COc1ccc(C(F)(F)F)cc1)CN1CCN(Cc2ccccc2F)CC1` gave an inhibition [1] of 48.6%.
Work on `COc1cccc(N2CCN(C[C@H](O)COc3ccc(Cl)cc3)CC2)c1` yielded an inhibition [1] of 46%.
Work on `O[C@H](COc1ccc(C(F)(F)F)cc1)CN1CCN(c2ccc(F)cc2)CC1` yielded an inhibition [1] of 59.2% and an IC50 [3] of 15500 nM.
For `O[C@H](COc1ccc(Cl)cc1)CN1CCN(c2ccc(F)cc2)CC1`, the inhibition [1] was 28.3%.
`COc1ccccc1N1CCN(C[C@@H](O)COc2ccc(Cl)cc2)CC1` showed an inhibition [1] of 47.4%.
`O[C@@H](COc1ccc(Cl)cc1)CN1CCN(Cc2ccccc2F)CC1` showed an inhibition [1] of 35.8%.
Work on `O[C@@H](COc1ccc(C(F)(F)F)cc1)CN1CCN(c2ccccc2F)CC1` yielded an inhibition [1] of 50.2%.
`O[C@@H](COc1ccc(F)cc1)CN1CCN(c2ccc(F)cc2)CC1` showed an inhibition [1] of 47.5%.
In the case of `O[C@H](COc1ccc(Cl)cc1)CN1CCN(Cc2cccc(Cl)c2)CC1`, the inhibition [1] is reported as 52.2%.
`O[C@@H](COc1ccc(F)cc1)CN1CCN(Cc2ccccc2F)CC1` showed an inhibition [1] of 23.8%.
In the case of `COc1cccc(N2CCN(C[C@@H](O)COc3ccc(F)cc3)CC2)c1`, the inhibition [1] is reported as 61.3% and the IC50 [3] is reported as 12000 nM.
Compound `O[C@@H](COc1ccc(C(F)(F)F)cc1)CN1CCN(Cc2ccccc2F)CC1` has an inhibition [1] of 45.5%.
Work on `COc1ccccc1N1CCN(C[C@@H](O)COc2ccc(F)cc2)CC1` yielded an inhibition [1] of 50.7%.
`O[C@H](COc1ccc(F)cc1)CN1CCN(c2ccc(F)cc2)CC1` gave an inhibition [1] of 50%.
Work on `COc1cccc(N2CCN(C[C@@H](O)COc3ccc(Cl)cc3)CC2)c1` yielded an inhibition [1] of 44.6%.
In the case of `O[C@H](COc1ccc(F)cc1)CN1CCN(Cc2cccc(Cl)c2)CC1`, the inhibition [1] is reported as 65.8% and the IC50 [3] is reported as 2580 nM.
`O[C@H](COc1ccc(Cl)cc1)CN1CCN(c2ccccc2F)CC1` showed an inhibition [1] of 35.9%.
`O[C@@H](COc1ccc(Cl)cc1)CN1CCN(c2ccccc2F)CC1` showed an inhibition [1] of 46.9%.
For `O[C@@H](COc1ccc(F)cc1)CN1CCN(Cc2cccc(Cl)c2)CC1`, the inhibition [1] was 61.1% and the IC50 [3] was 2100 nM.
With `O[C@@H](COc1ccc(F)cc1)CN1CCN(Cc2ccc(Cl)c(Cl)c2)CC1` the IC50 [2] was 870 nM, the inhibition [1] was 69.5% and the IC50 [3] was 100 nM. For the same compound, the Ratio IC50 (HEK293) was 8.7.
In the case of `O[C@@H](COc1ccc(F)cc1)CN1CCN(Cc2ccc(Cl)cc2)CC1`, the inhibition [1] is reported as 50.1%.
`COc1cccc(N2CCN(C[C@H](O)COc3ccc(C(F)(F)F)cc3)CC2)c1` showed an AUC(0-inf) [4] of 3300 ng·h/mL, a Tmax [5] of 15 min and a half-life [6] of 474 min. For the same compound, the Cmax [7] was 1570 ng/mL, the Tmax [8] was 15 min and the bioavailability [9] was 67.2%. It also gave a Kp [10] of 3.46, an IC50 [2] of 4080 nM and an AUC(0-t) [11] of 3140 ng·h/mL. The AUC (Brain [12]) was 686.6 µg·min/g, the Cmax [13] was 4660 ng/mL and the inhibition [1] was 68.5%. It also gave a half-life [14] of 102 min, an IC50 [3] of 480 nM and an AUC(0-t) [15] of 8290 ng·h/mL. The Ratio IC50 (HEK293) was 8.5.
Work on `O[C@@H](COc1ccc(C(F)(F)F)cc1)CN1CCN(Cc2cccc(Cl)c2)CC1` yielded an inhibition [1] of 43.1%.
Compound `COc1cccc(N2CCN(C[C@@H](O)COc3ccc(C(F)(F)F)cc3)CC2)c1` has an inhibition [1] of 43.9%.
Compound `O[C@H](COc1ccc(Cl)cc1)CN1CCN(Cc2ccc(Cl)c(Cl)c2)CC1` has an inhibition [1] of 41.2%.
Compound `O[C@@H](COc1ccc(Cl)cc1)CN1CCN(c2ccc(F)cc2)CC1` has an inhibition [1] of 39.7%.
For `O[C@@H](COc1ccc(C(F)(F)F)cc1)CN1CCN(Cc2ccc(Cl)c(Cl)c2)CC1`, the IC50 [2] was 9200 nM, the inhibition [1] was 38.8% and the IC50 [3] was 1270 nM. The Ratio IC50 (HEK293) was 7.24.
`O[C@H](COc1ccc(Cl)cc1)CN1CCN(Cc2ccccc2F)CC1` gave an inhibition [1] of 41.5%.
Compound `O[C@H](COc1ccc(F)cc1)CN1CCN(Cc2c(F)cccc2Cl)CC1` has an inhibition [1] of 62.1% and an IC50 [3] of 11400 nM.
For `O[C@H](COc1ccc(Cl)cc1)CN1CCN(Cc2c(F)cccc2Cl)CC1`, the IC50 [2] was 2070 nM, the inhibition [1] was 54.4% and the IC50 [3] was 1420 nM. The Ratio IC50 (HEK293) was 1.46.
Work on `O[C@H](COc1ccc(C(F)(F)F)cc1)CN1CCN(Cc2c(F)cccc2Cl)CC1` yielded an AUC(0-inf) [4] of 276 ng·h/mL, a Tmax [5] of 30 min and a half-life [6] of 186 min. For the same compound, the Cmax [7] was 197 ng/mL, the Tmax [8] was 15 min and the bioavailability [9] was 9.94%. The Kp [10] was 7.63, the IC50 [2] was 14000 nM and the AUC(0-t) [11] was 260 ng·h/mL. It also gave a Cmax [13] of 870 ng/mL, an inhibition [1] of 55.1% and a half-life [14] of 56.5 min. It also gave an IC50 [3] of 760 nM, an AUClast (Brain [16]) of 119.1 µg·min/g and a Ratio IC50 (HEK293) of 18.4.
Compound `COc1ccccc1N1CCN(C[C@H](O)COc2ccc(Cl)cc2)CC1` has an inhibition [1] of 48.8%.
For `O[C@H](COc1ccc(F)cc1)CN1CCN(Cc2ccccc2F)CC1`, the inhibition [1] was 20.3%.
In the case of `O[C@H](COc1ccc(F)cc1)CN1CCN(Cc2ccc(Cl)c(Cl)c2)CC1`, the IC50 [2] is reported as 290 nM, the inhibition [1] is reported as 64.2% and the IC50 [3] is reported as 230 nM. For the same compound, the Ratio IC50 (HEK293) was 1.26.
Work on `O[C@@H](COc1ccc(C(F)(F)F)cc1)CN1CCN(Cc2c(F)cccc2Cl)CC1` yielded an inhibition [1] of 44.6%.
`O[C@@H](COc1ccc(Cl)cc1)CN1CCN(Cc2c(F)cccc2Cl)CC1` showed an inhibition [1] of 40.9%.
`O[C@H](COc1ccc(C(F)(F)F)cc1)CN1CCN(Cc2cccc(Cl)c2)CC1` gave an inhibition [1] of 43.4%.
`COc1cccc(N2CCN(C[C@H](O)COc3ccc(F)cc3)CC2)c1` showed an inhibition [1] of 44.5%.
Compound `COc1ccccc1N1CCN(C[C@H](O)COc2ccc(F)cc2)CC1` has an inhibition [1] of 41%.
For `O[C@@H](COc1ccc(F)cc1)CN1CCN(c2ccccc2F)CC1`, the inhibition [1] was 51.1%.
`O[C@@H](COc1ccc(F)cc1)CN1CCN(Cc2c(F)cccc2Cl)CC1` showed an inhibition [1] of 56.5% and an IC50 [3] of 12300 nM.
Compound `COc1ccccc1N1CCN(C[C@H](O)COc2ccc(C(F)(F)F)cc2)CC1` has an inhibition [1] of 50.8%.
Compound `O[C@H](COc1ccc(Cl)cc1)CN1CCN(Cc2ccc(Cl)cc2)CC1` has an inhibition [1] of 56.5% and an IC50 [3] of 1080 nM.
With `O[C@H](COc1ccc(F)cc1)CN1CCN(c2ccccc2F)CC1` the inhibition [1] was 42%.
For `O[C@H](COc1ccc(C(F)(F)F)cc1)CN1CCN(Cc2ccc(Cl)cc2)CC1`, the inhibition [1] was 56.6% and the IC50 [3] was 4230 nM.
In the case of `O[C@H](COc1ccc(C(F)(F)F)cc1)CN1CCN(c2ccccc2F)CC1`, the inhibition [1] is reported as 48.9%.
For `O[C@H](COc1ccc(F)cc1)CN1CCN(Cc2ccc(Cl)cc2)CC1`, the IC50 [2] was 1350 nM, the inhibition [1] was 65.8% and the IC50 [3] was 1560 nM. For the same compound, the Ratio IC50 (HEK293) was 0.87.
